The text below walks through data of paper PMC5490379 (Molecular pharmaceutics, 2017).

The target of data set [1] is T1, σ2 receptor (Rattus norvegicus, UniProt Q5U3Y7).
T1 sequence (Q5U3Y7 1-176): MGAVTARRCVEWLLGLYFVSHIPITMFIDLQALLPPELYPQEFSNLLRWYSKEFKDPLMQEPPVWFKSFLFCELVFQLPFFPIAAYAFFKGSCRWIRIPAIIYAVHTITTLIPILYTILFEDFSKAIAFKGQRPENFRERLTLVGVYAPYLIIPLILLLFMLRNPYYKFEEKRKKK
Description: In vitro σ2 binding assay. The settings on record: for Ki σ2: rat liver membrane homogenates, 3 nM [^3H]DTG, 1 μM dextrallorphan; for fold reduction in σ2 affinity: compared with 3a. Summed up: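 Rat liver membrane homogenate (150–200 µg protein) incubated with 3 nM [3H]DTG (39.4 Ci/mmol) plus 1 µM dextrallorphan to mask σ1 sites, with test compound from 10-4 to 10-12 M. Conditions as for σ1: 50 mM Tris-HCl pH 8.0, 25 °C, 120 min, then filtration. […] IC50 by curve fitting, converted to Ki by Cheng-Prusoff.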

Data set [2] has as its target σ1 receptor (Cavia porcellus, UniProt Q60492). The data set can be described thus: In vitro σ1 binding assay. Further details: species or system guinea pig. To be noted: for Ki σ1: guinea pig brain membrane homogenates; for fold reduction in σ1 affinity: compared with 3a. Summed up:
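Guinea pig brain membrane homogenate (300–500 µg protein) incubated with 3 nM [3H]-(+)-pentazocine (51.7 Ci/mmol) and test compound (10-4 to 10-12 M) in 50 mM Tris-HCl pH 8.0, 25 °C, 120 min. Stopped with ice-cold 10 mM Tris-HCl pH 8.0, filtered on PEI-soaked glass fibre filters, washed twice. […] IC50 by iterative curve fitting; Ki by Cheng-Prusoff. Protein by Lowry.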

The nature of data set [3]: Mouse liver microsomal assay. The data set is classed as in vitro ADME. To be noted: liver microsomes. Summed up: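 Mouse liver microsomes (20 mg/mL stock) diluted in 0.1 M phosphate buffer containing 3.3 mM MgCl2. Test compound added from a 100 µM stock, with verapamil as positive control. Intact test compound quantified over time by LC-MS/MS, and metabolic degradation half-life derived from its disappearance.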
For orientation: Liver microsomes are a subcellular fraction often used to study metabolism.

For data set [4], the system named is σ1 receptor. The settings on record: ref [10]; cited from earlier work.
Data set [5] has as its system PC-3 prostate tumors. The settings on record: mice bearing PC-3 prostate tumors; ref [30]; cited from earlier work.

Chain of σ1 receptor (Cavia porcellus, UniProt Q60492) (Q60492 whole entry): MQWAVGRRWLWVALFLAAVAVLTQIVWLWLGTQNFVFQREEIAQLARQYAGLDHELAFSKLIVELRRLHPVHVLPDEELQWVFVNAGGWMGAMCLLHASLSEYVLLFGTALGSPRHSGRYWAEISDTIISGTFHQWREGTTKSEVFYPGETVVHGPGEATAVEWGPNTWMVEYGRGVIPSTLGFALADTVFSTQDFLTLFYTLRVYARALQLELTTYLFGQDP

`O=C(NCCN1CCCCC1)c1cc(Br)ccc1O` [Compound 2, 5-Bromo-2-hydroxy-N-{2-(piperidin-1-yl)ethyl}benzamide]: the “Ki σ2” value in data set [1] is “devoid of σ receptor binding affinity”. The “Ki σ1” value in data set [2] (3 nM [^3H]-(+)-pentazocine) is “devoid of σ receptor binding affinity”. As for `O=C(NCCN1CCCCC1)c1cc(Br)ccc1OCCF` [Compound 3a, 5-Bromo-2-(2-fluoroethoxy)-N-{2-(piperidin-1-yl)ethyl}benzamide], in data set [2] (Ki σ1, guinea pig brain membrane homogenates, 3 nM [^3H]-(+)-pentazocine), the Ki (commonly a measure of affinity in units of concentration, obtained from inhibition or displacement) stood at 6.3 nM. Moreover, the half-life – broadly, how long it takes for the measured level to halve – at 1 μM in data set [3] is 5.94 min. In the case of `O=C(NCCN1CCCCC1)c1cc(Br)ccc1OCCCF` [Compound 3b, 5-Bromo-2-(3-fluoropropoxy)-N-{2-(piperidin-1-yl)ethyl}benzamide], in data set [1], the “fold reduction in σ2 affinity” value turned out to be 9 fold. The “fold reduction in σ1 affinity” value in data set [2] was 9 fold. Turning to `O=C(NCCN1CCCCC1)c1ccc(I)cc1` [Compound 4-IPAB], the σ1 affinity result in data set [4] is listed as “nanomolar”. Regarding `O=C(NCCN1CCCCC1)c1ccc(O)c(Br)c1` [Compound 6, 3-Bromo-4-hydroxy-N-{2-(piperidin-1-yl)ethyl}benzamide], the “Ki σ2” value in data set [1] is “devoid of σ receptor binding affinity”. The “Ki σ1” value in data set [2] (3 nM [^3H]-(+)-pentazocine) is “devoid of σ receptor binding affinity”. On to `O=C(NCCN1CCCCC1)c1ccc(OCCF)c(Br)c1` [Compound 7a, 3-Bromo-4-(2-fluoroethoxy)-N-{2-(piperidin-1-yl)-ethyl}benzamide], for which the “fold reduction in σ2 affinity” value in data set [1] worked out at 4 fold. Further, the “fold reduction in σ1 affinity” value in data set [2] came out at 6 fold. As to `COc1ccc(C(=O)NCCN2CCCCC2)cc1I` [PIMBA], the σ1 affinity entry in data set [4] is listed as “nanomolar”. Consider `[11CH3]Oc1cccc2c1CCCC2CCCN1CCN(C2CCCCC2)CC1` (stereo not shown) [[^11C]PB28], for which, in data set [5], the tumor uptake entry is on record as “poor tumor uptake”.
